# Laboratory results reported in PubChem BioAssay AID493236 (Broad Institute, 2011).
# Inconclusive results are not listed. Active and inactive are the calls of the source.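 The calls were made as follows: active = luminescence cut by more than half of the full-inhibition control window in a dose series; inconclusive = no clear call, values can overlap the other calls; inactive = signal rising instead of falling, or the rest.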
# Tested on: proteasome chymotrypsin-like activity (human)
# Assay: inhibition of cellular proteasome chymotrypsin-like cleavage – cell-based, U2OS, luminescence, dry powder, set 4, counter-screen for HIF pathway activator project, dose response (AID 493236)
# Conditions: U2OS cells, Proteasome-Glo chymotrypsin luminescence; series mostly up to 38 µM; activity change, negative = inhibition: at the top concentration
# How it was run: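 System: U2OS cells. Input: 2,500 U2OS cells per well. Compound dosing: 8-point threefold dilution series, source stock top 16.5 mM. Timing: 24 h plating, 4 h compound, 2 h reagent. Technique: Proteasome-Glo luminescence. Evaluation: percent activity relative to MG132 and DMSO. Controls: MG132 (1 µM) and DMSO. Repeats: each compound tested in duplicate.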
Compound,"activity change, negative = inhibition",outcome
Clc1cccc(CNc2nc(-c3ccccn3)nnc2-c2ccccc2)c1,-1.26% (inactive),
COc1ccc(CNc2nc(-c3ccccn3)nnc2-c2ccccc2)cc1,-0.602% (inactive),
COc1cccc(CNc2nc(-c3ccccn3)nnc2-c2ccccc2)c1,2.66% (inactive),
OCC1CCN(c2nc(-c3ccccn3)nnc2-c2ccccc2)CC1,-0.354% (inactive),
CN1CCN(C(=O)c2cc(-c3ccccc3)on2)CC1,-0.104% (inactive),
CC1CN(Cc2ccc(O)c3ncccc23)CC(C)O1 (stereo not given),-10% (inactive),
Cc1ccccc1CNc1nc(-c2ccccn2)nnc1-c1ccccc1,2.35% (inactive),
c1ccc(-c2nnc(-c3ccccn3)nc2NCC2CC2)cc1,-1.38% (inactive),
O=C(NCCN1CCOCC1)c1cc(-c2ccccc2)on1,-6.96% (inactive),
O=C(NCCCO)c1cc(-c2ccccc2)on1,0.054% (inactive),
c1ccc(-c2nnc(-c3ccccn3)nc2N2CCC(c3ccccc3)C2)cc1 (stereo not given),1.51% (inactive),
Oc1ccc(CN2CCc3ccccc3C2)c2cccnc12,,inactive
CC(C)(C)CCNc1nc(-c2ccccn2)nnc1-c1ccccc1,-2.25% (inactive),
C[C@@H](Nc1nc(-c2ccccn2)nnc1-c1ccccc1)c1ccccc1,-7.7% (inactive),
O=C(c1cc(-c2ccccc2)on1)N1CCC(N2CCOCC2)CC1,3.6% (inactive),
O=C(NCCCn1ccnc1)c1cc(-c2ccccc2)on1,-8.48% (inactive),
C[C@H](Nc1nc(-c2ccccn2)nnc1-c1ccccc1)C1CCCCC1,2.06% (inactive),
c1ccc(-c2ccc(CNc3nc(-c4ccccn4)nnc3-c3ccccc3)cc2)cc1,-2.18% (inactive),
Cc1ccc(Nc2nc(-c3ccccn3)nnc2-c2ccccc2)cn1,-0.351% (inactive),
c1ccc(-c2cccc(CNc3nc(-c4ccccn4)nnc3-c3ccccc3)c2)cc1,10.3% (inactive),

Compound,"activity change, negative = inhibition",outcome
Oc1ccc(CN2CCC(Cc3ccccc3)CC2)c2cccnc12,-2.75% (inactive),
O=C(NCCCCO)c1cc(-c2ccccc2)on1,-7.19% (inactive),
c1ccc(-c2nnc(-c3ccccn3)nc2NCC2CCCCC2)cc1,-0.951% (inactive),
COc1ccccc1N1CCN(Cc2ccc(O)c3ncccc23)CC1,-1.65% (inactive),
CCCCNC(=O)c1cc(-c2ccccc2)on1,0.305% (inactive),
O=C(NCCCN1CCOCC1)c1cc(-c2ccccc2)on1,-1.67% (inactive),
O=C(Nc1ncc(-c2ccccc2)o1)c1cc(-c2ccccc2)on1,1.92% (inactive),
c1ccc(-c2nnc(-c3ccccn3)nc2Nc2cnc3ccccc3n2)cc1,-6.01% (inactive),
c1ccc(-c2nnc(-c3ccccn3)nc2N2CCC(C3CCCCC3)C2)cc1 (stereo not given),-2.79% (inactive),
OCCCNc1nc(-c2ccccn2)nnc1-c1ccccc1,-1.6% (inactive),
c1ccc(-c2nnc(-c3ccccn3)nc2NCCN2CCOCC2)cc1,-6.63% (inactive),
Cc1cccc(Nc2nc(-c3ccccn3)nnc2-c2ccccc2)n1,6.59% (inactive),
c1ccc(CCNc2nc(-c3ccccn3)nnc2-c2ccccc2)cc1,-3.33% (inactive),
Cc1ccc(CNC(=O)c2cc(-c3ccccc3)on2)cc1,2.56% (inactive),
c1ccc(-c2nnc(-c3ccccn3)nc2NCC2CCOCC2)cc1,-4.29% (inactive),
Cc1ccc(CNc2nc(-c3ccccn3)nnc2-c2ccccc2)cc1C,-3.29% (inactive),
c1ccc(-c2nnc(-c3ccccn3)nc2NCCc2ccccn2)cc1,-5.96% (inactive),
Cc1cccc(CNC(=O)c2cc(-c3ccccc3)on2)c1,4.7% (inactive),
O=C(Nc1ccc2ccccc2n1)c1cc(-c2ccccc2)on1,-3.31% (inactive),
Cc1cccc(CNc2nc(-c3ccccn3)nnc2-c2ccccc2)c1,-2.56% (inactive),
